Assay outcomes: PubChem, several laboratories
Shown are actives, neighbours in structure and some others; about 6.4% of the full set was active somewhere.
Lung fibro prol: antiproliferative effect on LL 47 fibroblasts – human, LL 47 cells, CellTiter-Glo luminescence, primary screen; LL 47 human lung fibroblast viability, ATP luminescence; hits give low values; viability, % at 10 µM; actives 1.1% (n = 85,000); AID 719, 2007;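 active means viability at or below 50% in the single dose screen; inactive means viability above 50%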;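 further: compound exposure lasted 72 h before the ATP readout; 100% = median luminescence of untreated cell-only wells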
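Material: human lung fibroblast line LL 47, low passage; Evaluation: viability percentage against median untreated-cell control; Buffer or medium: 15% FBS in IMEM; Incubation: 72 h compound exposure at 37 °C after overnight plating; Dosing: 0.1% DMSO in all compound wells; Measured by: CellTiter-Glo luminescence.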
HUVEC prolif 384: inhibitors of HUVEC proliferation, primary screen, cell-based, 384-well; CellTiter-Glo luminescence, 72 h; hits give low values; viability, % at 10 µM (by protocol); actives 1.1% (n = 86,000); AID 648, 2007;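 active means viability at or below 30%; inactive means viability above 30%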;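 further: 100% = median luminescence of DMSO-only cell control wells on each plate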
Ecoli tolC: growth inhibitors of E. coli tolC mutant, primary screen, strain BW25113 ΔtolC::kan, 384-well | OD615 | growth inhibition, % at 10 µM (by protocol) | actives 2.2% (n = 65,000);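 active means growth inhibition at or above a cutoff equal to the mean over every tested compound plus 3 SD, cut at about 60% in these data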;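 further: growth measured after 20 h incubation at 37 °C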
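Material: E. coli BW25113 ΔtolC::kan, tolC deletion mutant strain. Measure: percent growth inhibition. Schedule: 37 °C, 20 h exposure. Doses: single-point testing at 10 µM. Signal: A615 absorbance measurement. Buffer or medium: kanamycin-containing LB broth (50 µg/mL).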
E coli WT exp: growth inhibitors of wild-type E. coli, primary screen, strain BW25113, expanded library, OD600 | OD600 absorbance | growth inhibition, % at 100 µM | actives 0.15% (n = 98,000);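 active means growth inhibition above about 50% at one test dose, limit read from the data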;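 further: growth measured after 20 h incubation at 37 °C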
Jurkat tox 60K: cytotoxicity toward Jurkat T cells, primary screen, cytotoxicity control, cell-based, Jurkat E6.1, 60K MLSMR library | Jurkat E6.1 viability, ATP luminescence, 48 h | inhibition, % at 4 µM | actives 1.2% (n = 56,000);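 active means inhibition above the mean inhibition of all tested compounds plus 3 SD, cut at about 28% in these data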
H69AR growth 86K: proliferation blockers of H69AR lung cancer cells, primary screen, cell-based, human, 86K library. H69AR lung tumor viability, ATP luminescence, 72 h; hits give low values. viability, % at 10 µM. actives 6% (n = 85,000). AID 598, 2007;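 active means viability at or below 40%; inactive means viability above 40%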;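 further: multidrug resistant small cell line overexpressing MRP-1 efflux transporter; 100% = mean luminescence of untreated control wells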
The depositor's hits bear a star.

For Cc1cc(C)n(-c2nc3c(c(=O)[nH]c(=O)n3C)n2CCc2ccccc2)n1 the results were Lung fibro prol 92, HUVEC prolif 384 77, Ecoli tolC 2, E coli WT exp 4, Jurkat tox 60K 13 and H69AR growth 86K 24*.
Screening CCOC(=O)COc1cccc2c(=O)n(CC(=O)NCc3ccc4c(c3)OCO4)ccc12 returned Lung fibro prol 63, HUVEC prolif 384 56, Ecoli tolC -11, E coli WT exp 0, Jurkat tox 60K 51* and H69AR growth 86K 26*.
Screening O=C(Nc1nc2ccc(S(=O)(=O)N3CCCC3)cc2s1)c1cccs1 returned Lung fibro prol 89, HUVEC prolif 384 59, Ecoli tolC 0, E coli WT exp -8, Jurkat tox 60K 5 and H69AR growth 86K 36*.
Screening CCOc1ccc2nc(NC(=O)C3CCN(S(=O)(=O)c4cnc[nH]4)CC3)sc2c1 returned Lung fibro prol 88, HUVEC prolif 384 88, Ecoli tolC 0, E coli WT exp -8, Jurkat tox 60K 11 and H69AR growth 86K 58.
Nc1ccc(C(=O)Nc2nc3ccccc3s2)cc1 was read as Lung fibro prol 99, HUVEC prolif 384 89, Ecoli tolC -6, E coli WT exp -4 and H69AR growth 86K 70.
CCN(CC)S(=O)(=O)c1ccc2[nH]cc(C(=O)NCCN3CCCCCC3)c(=O)c2c1 was read as Lung fibro prol 101, HUVEC prolif 384 101, Ecoli tolC -6, E coli WT exp -1, Jurkat tox 60K 8 and H69AR growth 86K 87.
CCCc1cc(-c2[nH]ncc2-c2ccc(C(=O)OCC)o2)c(O)cc1O was read as Lung fibro prol 72, HUVEC prolif 384 86, Ecoli tolC 43, E coli WT exp 1, Jurkat tox 60K 6 and H69AR growth 86K 82.
For CN1CCN(S(=O)(=O)c2ccc(Sc3nc4ccccc4[nH]3)c3nsnc23)CC1 the results were Lung fibro prol 93, HUVEC prolif 384 98, Ecoli tolC -1, E coli WT exp -9, Jurkat tox 60K 0 and H69AR growth 86K 42.
CCOC(=O)c1ccc2c(c1)nc(SCC(=O)c1cc3ccccc3o1)n2CC was read as Lung fibro prol 91, HUVEC prolif 384 90, E coli WT exp 5 and H69AR growth 86K 59.
OCCN1CN=C(Nc2nc3ccccc3s2)NC1 was read as Lung fibro prol 101, HUVEC prolif 384 95, Ecoli tolC -15, E coli WT exp 14, Jurkat tox 60K -2 and H69AR growth 86K 95.
CCOC(=O)c1c(NC(=O)Cn2nnc3ccccc32)sc2c1CCC(C)C2 (centres undefined) was read as Lung fibro prol 82, HUVEC prolif 384 82, Ecoli tolC 47, E coli WT exp -8, Jurkat tox 60K -4 and H69AR growth 86K 81.
Screening Cc1cccc(C)c1OCc1nnc(SCC(=O)Nc2nccs2)n1-c1ccccc1 returned Lung fibro prol 87, HUVEC prolif 384 62, Ecoli tolC -8, E coli WT exp -7, Jurkat tox 60K 2 and H69AR growth 86K 20*.
For O=C(c1ccco1)N1CCN(C(c2coc3ccc(Cl)cc3c2=O)c2nnnn2C2CCCC2)CC1 (centres undefined) the results were Lung fibro prol 86, HUVEC prolif 384 73 and H69AR growth 86K 14*.
Cc1ccc(CSc2nc3ccccc3c(=O)n2Cc2ccco2)cc1 was read as Lung fibro prol 95, HUVEC prolif 384 88 and H69AR growth 86K 83.
Cc1cc(C)cc(OC(=O)CS(=O)c2ccc(C(F)(F)F)cc2[N+](=O)[O-])c1 (centres undefined) was read as Lung fibro prol 84, HUVEC prolif 384 64*, E coli WT exp 3 and H69AR growth 86K 15*.
`Clc1ccc(OCCCc2nc(-c3cccnc3)no2)c(Cl)c1` gave Lung fibro prol 101, HUVEC prolif 384 110, Ecoli tolC 95*, E coli WT exp 9, Jurkat tox 60K -6 and H69AR growth 86K 86.
CCn1c(SCC(=O)Nc2nc3ccc(OC)cc3s2)nc2c1c(=O)n(C)c(=O)n2C was read as Lung fibro prol 94, HUVEC prolif 384 73, Ecoli tolC 13, E coli WT exp 0, Jurkat tox 60K 4 and H69AR growth 86K 17*.
COc1cc(C(=O)N2CCN(c3cccc(C)c3C)CC2)cc(OC)c1OC was read as Ecoli tolC 24, E coli WT exp -7 and Jurkat tox 60K 94*.
`O=C(CCN1CCc2ccccc2C(c2ccccc2)C1)c1ccc2c(c1)OCCO2` (centres undefined) gave Lung fibro prol 91, HUVEC prolif 384 86, E coli WT exp 20 and H69AR growth 86K 1.6*.
For CCCOc1ccc(-c2nnn(CC(=O)Nc3cccc(C(=O)OC)c3)n2)cc1 the results were Lung fibro prol 76, HUVEC prolif 384 105, Ecoli tolC -20, Jurkat tox 60K -4 and H69AR growth 86K 38*.
`Nc1c(C(=O)Nc2ccccc2)sc2nc(-c3ccco3)ccc12` gave Lung fibro prol 90, HUVEC prolif 384 90, Ecoli tolC 12, E coli WT exp -21, Jurkat tox 60K 11 and H69AR growth 86K 65.
Screening O=C(Nc1ccc(-c2nc3cc(Cl)ccc3o2)cc1)C1CCCO1 (centres undefined) returned Lung fibro prol 71, HUVEC prolif 384 113 and H69AR growth 86K 33*.
Cc1nc2ccc(NS(=O)(=O)c3c(C)c(C)cc(C)c3C)cc2s1 was read as Lung fibro prol 96, HUVEC prolif 384 87, E coli WT exp 3 and H69AR growth 86K 16*.
COC(=O)c1ccccc1NC(=O)c1ccc2c(c1)C(=O)N(Cc1ccco1)C2=O was read as Lung fibro prol 107, HUVEC prolif 384 92, Ecoli tolC -8, Jurkat tox 60K -6 and H69AR growth 86K 11*.
Screening O=C(CSc1ncnc2c1oc1ccccc12)Nc1cccc(Cl)c1 returned Lung fibro prol 89, HUVEC prolif 384 64, Ecoli tolC -1, E coli WT exp -15, Jurkat tox 60K -9 and H69AR growth 86K 71.
Screening Cc1cc(N2CCCC2=O)cc(C)c1S(=O)(=O)NCCOc1ccc(C(C)(C)C)cc1 returned Lung fibro prol 96, HUVEC prolif 384 79 and H69AR growth 86K 33*.
Screening COc1ccc(NCc2nnc(SCC(=O)c3ccc(OC)cc3)o2)cc1 returned Lung fibro prol 93, HUVEC prolif 384 87, E coli WT exp 0 and H69AR growth 86K 96.
